A short description of the data set: Toxicity liver stage against HepG2, at 10uM. It is filed as cell-based. Details: test concentration 10 uM, cell line HepG2-A16-CD81EGFP. The conditions noted are these: human, HepG2-A16-CD81EGFP cells; read-out: INHIBITION
In short, it runs like this: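 Uninfected HepG2-A16-CD81EGFP cells, 3 × 10^3 per well, 1536-well, plated on prespotted compound at 10 μM final, parasite-free screening media added to match infected plates; puromycin 10 μM positive, DMSO 0.5% negative; run in parallel with 48 h PbLuc assay at 37 °C, 5% CO2; viability by CellTiter-Glo luminescence, normalized to controls.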
Regarding `CC(=O)N1CCN2C(=O)N(Cc3ccc(F)cc3)C[C@H]2C1`, the cytotoxicity at 10 µM is -4.26%. In the case of `O=C(c1ccno1)N1CCN2C(=O)N(Cc3ccc(F)cc3)C[C@H]2C1` it was -5.96%; in that of `Cc1cccn2c(=O)cc(CSCC(=O)Nc3nnc(C(C)C)s3)nc12`, 0.879%. The value for `COc1ccc(NC(=O)C2OC(c3cccs3)=NN2C(C)=O)cc1OC` (configuration not stated) was -2.19%.

With `CC(C)c1ccc(C2CC(=O)Nc3c2cnn3C)cc1` (configuration not stated), the cytotoxicity at 10 µM is -2.9%. The value for `O=C(CCc1nc2cccnc2[nH]1)Nc1ccc2c(c1)NC(=O)CO2` was -1.94%.

As for `CN(C)CCCNC(=O)C1CC(=O)N(c2n[nH]c3cccc(F)c23)C1` (configuration not stated), the cytotoxicity at 10 µM is -5.92%. For `CCN1CCCC1CNC(=O)Cc1c(-c2ccc(Cl)cc2)n[nH]c1C` (configuration not stated), the cytotoxicity at 10 µM was -5.4%.

With `Cc1cc(CN2CCC(CNS(=O)(=O)c3ccccc3F)CC2)c(C)o1`, the cytotoxicity at 10 µM was 5.48%. Regarding `O=C(N1CCCO1)[C@@]12CCO[C@@H]1CCN(Cc1ccsc1)C2`, the cytotoxicity at 10 µM was found to be 1.73%. The value for `Cc1cc(NC(=O)C(C)Oc2ccc3c(c2)OCO3)no1` (configuration not stated) was -5.08%; that for `COc1ccccc1CN(C)Cc1ccnc(C2CCCO2)n1` (configuration not stated) was 4.65%; that for `CCN(CC)C1CCN(C(=O)c2cc(-n3cccn3)ccc2Cl)CC1` was 2.87%. In the case of `OC1(CN2CCC(Cc3ncccn3)CC2)CCCCC1`, the cytotoxicity at 10 µM is 7.69%. As for `CC(C)N1CCCC1c1nc(N(C)C)ncc1I` (configuration not stated), the cytotoxicity at 10 µM was -0.358%. In the case of `CCOc1ccc(CN2CCC(c3[nH]ncc3C)C2)cc1CO` (configuration not stated) it was -2.38%; in that of `Cc1noc(C)c1CC(=O)NCC1(O)CCCN(c2ccccn2)C1` (configuration not stated), -2.03%; in that of `COCCNCc1cc2cc(C)cc(C)c2[nH]c1=O`, -2.13%.

Regarding `CNc1cc(C2CN(CC(=O)N(C)C)CCO2)nc(C)n1` (configuration not stated), the cytotoxicity at 10 µM is -14.4%.

With `Cc1cc(N2CCCC2c2cncc(N(C)C)n2)ncn1` (configuration not stated), the cytotoxicity at 10 µM is -15.2%. In the case of `COc1ccccc1CN1CCC(O)(Cn2ccc3ncccc32)CC1` it was -0.692%. Regarding `CC(=O)NC[C@]1(O)CCN(C(=O)c2ccc3c(c2)CCC3)C[C@H]1O`, the cytotoxicity at 10 µM is 1.75%.

Take `O=C(c1ccco1)N1CCCC(c2cc(C(F)F)n3ncnc3n2)C1` (configuration not stated): the cytotoxicity at 10 µM turned out to be 4.4%.

Take `O=C(Cc1cccc(F)c1F)NS(=O)(=O)c1cncc(Cl)c1`: the cytotoxicity at 10 µM stood at 14.5%. As for `COc1ccccc1CC(C)N(C)S(C)(=O)=O` (configuration not stated), the cytotoxicity at 10 µM turned out to be 14%.

As to `COCCCNC(=O)CN(C)C(C)c1nc(C)no1` (configuration not stated), the cytotoxicity at 10 µM was found to be 8.8%.

As for `CN(Cc1ccsc1)C(=O)COC(=O)c1cc(Cl)c[nH]1`, the cytotoxicity at 10 µM was -3.73%. The value for `CC(NS(N)(=O)=O)c1ccc(OCc2ccc(F)cc2)cc1` (configuration not stated) was -2.98%. In the case of `O=C1NCCCCC1NC(=O)C1(c2cccc(Cl)c2)CC1` (configuration not stated) it was 2.68%; in that of `O=C(CNC(=O)c1ccc(Cl)cc1)Nc1nccs1`, -7.55%; in that of `CS(=O)(=O)N1CCC(C(=O)N2CCN(Cc3cccc(Cl)c3)CC2)CC1`, 8.99%. In the case of `CC1CN(C(=O)NCc2ccn(C)c2)CCN1CC(F)(F)F` (configuration not stated) it was -4.32%. Take `CCS(=O)(=O)Cc1ccn(-c2cccc(F)c2)n1`: the cytotoxicity at 10 µM was -0.988%. The value for `CCc1nc(CN(C)CC(=O)NC(C)C)cs1` was 1.48%; that for `O=C(c1cccnc1)N(Cc1ccncc1)C1CC1` was 8.32%; that for `Cn1nc(CC(C)(C)C)cc1NC(=O)c1ccc2[nH]nnc2c1` was 1.25%.

In the case of `Cc1cc(C)n(CC2CCCN2CC(=O)Nc2nncs2)n1` (configuration not stated), the cytotoxicity at 10 µM is 12.1%. In the case of `Cc1ccc(C(=O)N2CCSCC2)cc1NC(C)C` it was -3.42%; in that of `CCC1CCCCN1Cc1ncc(-c2ccc(OC)cc2)o1` (configuration not stated), 8.57%. `CCc1nc(CN(C)Cc2ncc(-c3cccs3)o2)cs1`: the cytotoxicity at 10 µM stood at 9.15%. For the molecule `Cc1noc(C)c1CNCc1ccccc1N(C)C1CCN(C)CC1`, the cytotoxicity at 10 µM was 4.69%. Consider `O=C1CC2(CCSC2)C(=O)N1Cc1ncc(-c2ccccc2)o1` (configuration not stated), for which the cytotoxicity at 10 µM came out at 14.4%. In the case of `CN(CCN1CCCC1=O)CC(c1cccs1)N1CCOCC1` (configuration not stated) it was 1.52%; in that of `OC1(CN2CCC(Cc3ccccc3)CC2)CCC1`, -8.26%; in that of `COc1ccccc1C(C)N1CCN(S(=O)(=O)N(C)C)CC1` (configuration not stated), -8.8%. In the case of `c1cnn(C2CN(Cc3noc(C4CC4)n3)C2)c1` it was 0.138%; in that of `c1cnc(N2CCN(Cn3nccc3-c3cccnc3)CC2)nc1`, 8.99%. For the molecule `Cc1csc(C2(NCc3ccc(OCC(F)F)cc3)CCCC2)n1`, the cytotoxicity at 10 µM came out at 2.15%. In the case of `N#Cc1cc(F)c(NCCc2cccnc2)c(F)c1`, the cytotoxicity at 10 µM is -68.5%. As to `CN(Cc1cccc(F)c1)C(=O)c1ccncc1Cl`, the cytotoxicity at 10 µM turned out to be 10.5%.

In the case of `Cc1nn(C)c(Cl)c1S(=O)(=O)N(C)c1ccc(Cl)cn1`, the cytotoxicity at 10 µM turned out to be 7.92%. In the case of `O=c1ccc2c(n1CC1CC1)CCC(NS(=O)(=O)C1CC1)C2` (configuration not stated) it was -63.9%.

With `Cc1ccc2c(c1)[C@@H](CC(=O)N1CCOCC1)CCO2`, the cytotoxicity at 10 µM was determined as 8.24%. The value for `Nc1ncc(-c2cccc(NC(=O)[C@@H]3CCCCN3)c2)cn1` was 1.86%; that for `COc1cncc(-n2ccnc2-c2ccc(C(=O)O)s2)c1` was 0.571%.

Regarding `COc1cc(C(=O)N(C)C(C)Cc2cc(C)ccn2)ccn1` (configuration not stated), the cytotoxicity at 10 µM was -9.57%. In the case of `CCn1ccnc1CN(C)Cc1nc(Cc2ccccc2Cl)no1` it was -1.99%; in that of `Cn1ncnc1-c1ccnc(NCc2ccncc2)n1`, -3.89%; in that of `OCC1(Cc2ccc(Cl)cc2)CCN(Cc2ccccc2O)CC1`, -137%. In the case of `CC(C)C1=NOC(c2nc(-c3cccc(Cl)c3)no2)C1` (configuration not stated) it was -7.42%.

`Cc1ncc2c(c1CNC(=O)C1(C)CC1)CCNC2`: the cytotoxicity at 10 µM is -50.3%.

As for `CC(=O)N[C@@H]1CN(C2CCN(c3ccccc3F)CC2)C[C@H]1C(C)C`, the cytotoxicity at 10 µM was -14.5%.

Consider `Cc1nnsc1C(=O)N1CCN(CC2CC2)[C@@H]2CS(=O)(=O)C[C@@H]21`, for which the cytotoxicity at 10 µM came out at 0.445%. The value for `O=C(COCc1ccccc1)N1CCCn2cncc2C1` was 0.375%; that for `COc1cccc2c1OCCCN(c1nc(C)nc3c1CCNCC3)C2` was -10.6%. In the case of `O=C(Nc1cnc2n1CCCC2)c1cccc(NC(=O)C2CCCC2)c1` it was -5.09%. In the case of `CCc1nnc(CN2CCc3[nH]c(-c4ccc(OC)cc4)nc3C2)o1` it was -132%; in that of `CC(C)C1CN(C(=O)c2ccc(Cl)cn2)CCCN1CC1CC1` (configuration not stated), 5.15%.

In the case of `CNc1nc2c(c(C(=O)N3CCCC3)n1)CN(Cc1cc(C)no1)CC2`, the cytotoxicity at 10 µM is -103%. On to `O=C(NCCc1[nH]nc2c1CCCC2)C1CCCN(Cc2ccco2)C1` (configuration not stated), for which the cytotoxicity at 10 µM worked out at 2.72%. The value for `CCN(Cc1ccc(C(C)=O)cc1)CC1CCOCC1` was -2.69%; that for `CCC(Cn1ccnc1)n1cnc2scc(C)c2c1=O` (configuration not stated) was 10.7%.

Turning to `CCN(Cc1ccncc1)c1cc(C2CCNCC2)nc(C)n1`, the cytotoxicity at 10 µM stood at 4.34%. The value for `CC(C)NCc1cc2n(n1)CCN(C1CCCCC1)C2` was -8.9%; that for `CN(Cc1cc2n(n1)CCNC2)Cc1cc(-c2ccccn2)no1` was 1.91%; that for `O=C(c1cc(Cn2cnc3ccccc32)on1)N1CCOCC1` was -2.46%. With `c1cnc(N2CCN(CCn3ccnc3-c3c[nH]cn3)CC2)nc1`, the cytotoxicity at 10 µM was determined as 2.14%. The value for `Cc1ccc(-c2noc(CCC3CCN(C)CC3)n2)nn1` was -5.79%; that for `CCn1ccnc1CN1C[C@@H](NC(=O)C2CC2)[C@H](c2ccc(C)cc2)C1` was 2.63%.

With `CC(Oc1ccc(F)cc1F)C(=O)N1CCC2(CCCO2)CC1` (configuration not stated), the cytotoxicity at 10 µM amounted to 2.24%. In the case of `CC(C)(C)c1cc(CN2CCOC(CN)C2)n[nH]1` (configuration not stated) it was -12.1%. The value for `CN(Cc1ccccc1)C(=O)CCN1C[C@H](C2CC2)[C@@H](N(C)C)C1` was -1.21%; that for `Cc1ncc(CN2CCN(C(=O)C3CCC3)[C@@H]3CS(=O)(=O)C[C@@H]32)cn1` was -4.19%; that for `NS(=O)(=O)Cc1cccc(C(=O)N2CCCC(n3cccn3)C2)c1` (configuration not stated) was 1.25%.

In the case of `O=C(c1cc(C2CC2)[nH]n1)N1CCCC(n2cncn2)C1` (configuration not stated), the cytotoxicity at 10 µM was -6%.

As for `CCn1ccnc1CN1CCN(CC(O)c2ccccc2)CC1` (configuration not stated), the cytotoxicity at 10 µM was -7.41%. As to `O=C(CCCc1nc2ccccc2[nH]1)N1CCCC(n2cccn2)C1` (configuration not stated), the cytotoxicity at 10 µM is -0.704%.

`Cc1cnn(CCNCc2csc(-c3ccc(F)cc3)n2)c1`: the cytotoxicity at 10 µM was -8.54%.

Regarding `Cn1cc(CN2CCC3(CCN(c4cnn(C)c4)C3=O)C2)cn1` (configuration not stated), the cytotoxicity at 10 µM was -83.4%. `Cc1ccc(N2CC[C@H]3C[C@H](C(=O)NCc4ccco4)O[C@H]3C2)nn1`: the cytotoxicity at 10 µM was -3.03%. In the case of `Cc1cncc(C(=O)N2CCO[C@H]3[C@H](OCCN(C)C)CC[C@@H]32)c1` it was 8.07%. The value for `NC(=O)N1C[C@H]2CN(Cc3nccs3)C[C@H]2C1` was 2.6%.

Turning to `Cc1occc1C(=O)N1CCC2(CC1)CN(c1ccccn1)CCO2`, the cytotoxicity at 10 µM was -75.6%. The value for `CCS(=O)(=O)N1CCCn2cnc(COc3cccnc3)c2C1` was -0.00278%.

As for `Cn1cc(N2CC3(CCN(Cc4nccn4C)C3)CC2=O)cn1` (configuration not stated), the cytotoxicity at 10 µM is -72.8%. For `O=C(c1cnccn1)N1C[C@@H](OCc2cccnc2)[C@H]2OCCC[C@H]21`, the cytotoxicity at 10 µM is -2.78%. Turning to `O=C(c1cscn1)N1CCC2(CCN(Cc3nccs3)CC2)C1`, the cytotoxicity at 10 µM is -69%.
